In the library only some 2.2% were active in any assay of this set; here they are far more common.
GalR3 antagonist – antagonists of human GalR3 | O60755 | HEK293 GalR3-CNG cAMP membrane potential fluorescence; galR3 body fused to GalR1 C-terminus | inhibition, % at 3 µM | 0.44% of 360,000 active;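 active = inhibition above the screen-wide average plus 3 SD, cut at about 13% in these data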;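 note: forskolin and galanin both at EC90 stimulate the cells; cAMP rise reported by CNG channel membrane potential dye signal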
SMARCA2 activ – increases SMARCA2 function in MMTV reporter cells; MG213 cells, MMTV-luciferase reporter, dexamethasone, overnight; activation, % at 9.1 µM; 1% of 370,000 active; in the data active = activation above about 7.8%
NR2E3 ag-1 – activates human NR2E3 receptor. CHO-S Gal4-NCOR/VP16-NR2E3 two-hybrid, luciferase. inhibition of corepressor binding, % at 3.98 µM. 0.35% of 360,000 active;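 active = inhibition above the mean of all tested compounds plus 3 SD, cut at about 70% in these data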;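 note: higher means lower luciferase signal from less NR2E3 corepressor binding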
Target sequence (Q9Y5X4 whole entry, looked up, the tested form may be a part): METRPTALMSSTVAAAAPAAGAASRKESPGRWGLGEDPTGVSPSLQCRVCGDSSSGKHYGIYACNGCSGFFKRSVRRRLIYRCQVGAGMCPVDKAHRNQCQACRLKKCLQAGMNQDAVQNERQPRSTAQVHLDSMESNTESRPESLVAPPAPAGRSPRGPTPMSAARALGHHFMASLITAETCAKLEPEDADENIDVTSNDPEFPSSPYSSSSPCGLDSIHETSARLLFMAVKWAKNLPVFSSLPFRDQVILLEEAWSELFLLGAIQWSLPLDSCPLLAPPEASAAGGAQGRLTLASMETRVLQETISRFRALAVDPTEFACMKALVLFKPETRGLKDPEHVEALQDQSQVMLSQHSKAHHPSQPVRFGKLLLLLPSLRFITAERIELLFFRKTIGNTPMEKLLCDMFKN
NR2E3 ag-2 – NR2E3 (human) agonism; GST-NR2E3/biotin-RetCOR TR-FRET, 1536-well; inhibition of corepressor binding, % at 4.78 µM; 0.12% of 320,000 active;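 active = percent inhibition above the cutoff of mean plus 3 SD of all tested compounds, set per screening campaign, cut at about 20% in these data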
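Material: NR2E3–RetCOR corepressor complex / Incubation: Compound–protein incubation for 5 h at 4 °C / Dosing: compound at 4.8 µM, single dose / Detection: time-resolved FRET / Benchmarks: high control biotin, low control 0.6% DMSO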
COUP-TFII inh – inhibitors of human COUP-TFII (NR2F2) | P24468 | HEK293T NGFI-A luciferase reporter, luminescence | inhibition, % at 8.6 µM | 0.7% of 370,000 active | AID 686940;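 active = inhibition above a per-plate cutoff, mean inhibition of test wells between control levels plus 3 SD, cut at about 38% in these data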;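 note: cells cotransfected with COUP-TFII expression vector driving the NGFI-A reporter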
SMARCA2 act conf – SMARCA2 activation, confirmation screen. shares compounds with SMARCA2 activ. MG213 cells, MMTV-luciferase with dexamethasone, luminescence, overnight; MG213 cells expressing E1A, Rb sequestered; DMSO wells 0%, reference activator 100%. activation, % at 9.1 µM. AID 652260. 30% of 3,500 active;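 active = activation above its plate's cutoff, the mean activation of tested wells plus 3 SD, cut at about 7.9% in these data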
VP16 Luc act – GAL4-VP16 reporter activation counter-screen; HEK293 GAL4-VP16 pG5luc reporter, luciferase luminescence; scaled: DMSO wells 0%, SAHA wells 100%; activation, % at 9.1 µM; 41% of 3,500 active; shares compounds with SMARCA2 activ;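 active = activation above the solvent-only control well mean plus 3 SD, averaged across control plates, cut at about 5.2% in these data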
A number is an active result; - = inactive; . = no result given.

SMILES | GalR3 antagonist | SMARCA2 activ | NR2E3 ag-1 | NR2E3 ag-2 | COUP-TFII inh | SMARCA2 act conf | VP16 Luc act
O=C(CCc1ccccc1)Nc1ccccc1[N+](=O)[O-] | - | 8.2 | - | - | - | 14.7 | 5.3
CC(=O)N=C(N)Sc1nc2ccccc2[nH]1 | - | 9.7 | - | - | - | - | 9.2
Cn1c(SCCc2ccccc2)nnc1-c1ccco1 | . | 9.4 | . | . | - | - | -
Cc1[nH]c2ccc(C(=O)N3CCCCC3)cc2c1C | - | 11 | - | - | - | - | 9.4
Cc1sc(NC(=O)c2ccccc2F)c(CN2CCCCC2C)c1C (stereo not drawn) | - | 9.5 | - | - | - | 8.6 | 11
NC(=O)c1ncn([C@@H]2O[C@H](CNCc3cccn3-c3ccncc3)[C@@H](O)[C@H]2O)n1 | - | 8.4 | - | . | - | - | -
Cc1ccc(S(=O)(=O)N/N=C/c2cccc([N+](=O)[O-])c2)cc1 | - | - | - | - | - | . | .
CCCN(CCC)CCCNC(=S)Nc1ccc2nc(N3CCN(CC)CC3)cc(C)c2c1 | - | 9.4 | - | - | - | - | -
CCCCCn1nnnc1C1c2ccccc2OCC(=O)N1Cc1ccco1 (stereo not drawn) | . | 10 | . | . | - | - | -
CCCCC(=O)N1CCN(C(=O)c2ccc3c(c2)nc(C)n3C2CCCC2)CC1 | . | - | . | . | - | . | .
O=C(Cn1nc(-c2ccccc2)ccc1=O)NCCc1ccc(F)cc1 | . | - | . | . | - | . | .
O=C(NNc1cccc(Cl)n1)c1c(Cl)cccc1Cl | - | - | - | - | - | . | .
COC(=O)[C@]12C[C@H](CC(=O)NCc3ccc(OC)c(OC)c3)C(=O)N(Cc3ccc(Cl)cc3Cl)C1=C[C@H](C(C)(C)C)O[C@@H]2C | . | - | . | . | - | . | .
O=C(CCC(=O)N1CCN(C2c3ccccc3-c3ccccc32)CC1)Nc1nnc(C(F)(F)F)s1 | . | - | . | . | - | . | .
COc1ccccc1NS(=O)(=O)c1ccc(-c2cnc(C3CC3)o2)cc1 | - | - | - | - | - | . | .
Cc1ccccc1NC(=O)c1ccc([N+](=O)[O-])o1 | - | 11 | - | - | - | 11 | -
Cc1ccc(NC(=S)NC(=O)C2CCCC2)cc1C | - | - | - | - | - | . | .
Cc1ccc(O)c(NC(=O)C2CCCN2C(=O)OCc2ccccc2)c1 (stereo not drawn) | - | 9.6 | - | - | - | - | -
CCCc1nc(SCC(=O)c2ccc(F)cc2)c2ccccc2n1 | - | 8.3 | - | - | - | - | -
O=C(Nc1cccc(F)c1)Nc1ccc2c(c1)CCC2 | - | 8.8 | - | - | - | 9.8 | 6.5
Nc1ncnc(Sc2ncccn2)c1[N+](=O)[O-] | - | 17.9 | - | . | - | - | -
CN(C)c1ccc(C(=O)c2ccccc2C(=O)O)c(O)c1 | - | - | - | - | - | . | .
CC(COc1cccc(Cl)c1)CN1CCC(C(O)(c2ccccc2)c2ccccc2)CC1 (stereo not drawn) | . | - | . | . | - | . | .
O=C(NCc1ccco1)c1ccc(-c2cccc(Cl)c2)o1 | - | 9.6 | - | - | - | 13 | 5.3
Cc1cc(NC(=O)c2ccccc2)sc1C | - | 19 | - | - | - | - | 8.6
SMILES | GalR3 antagonist | SMARCA2 activ | NR2E3 ag-1 | NR2E3 ag-2 | COUP-TFII inh | SMARCA2 act conf | VP16 Luc act
O=C(Nc1ccc2cn[nH]c2c1)c1c(Cl)cccc1Cl | - | - | - | - | - | . | .
COC(=O)Nc1nnc(-c2ccc(OC)cc2)s1 | - | 8.1 | - | - | - | - | 5.2
COC(=O)[C@@]12CCCCC=C1N(CCc1ccc(Cl)cc1)C(=O)[C@H]2CC(=O)NCC12CC3CC(CC(C3)C1)C2 | . | - | . | . | - | . | .
Cc1ccc(CC(=O)O/N=C(\N)c2ccccn2)cc1 | - | 8.9 | - | - | - | 9.7 | 8.4
O=C(NCC1CCCO1)c1sc2cc(Cl)ccc2c1Cl (stereo not drawn) | - | 10 | - | - | - | 8.4 | 9.4
Cc1cccc(OCC(=O)O/N=C(\N)c2ccccn2)c1C | - | 9.2 | - | - | - | 10 | 7.0
CCCCCCCCN1CN2Cc3cc(OC)ccc3C2CS1(=O)=O (stereo not drawn) | . | - | . | . | - | . | .
CC1CCCN(CCCNC(=O)c2cc3c(Cl)nc4ccccc4c3s2)C1 (stereo not drawn) | - | 15 | - | - | - | 26 | -
CC(Sc1nc2ccccc2[nH]1)C(=O)O (stereo not drawn) | - | - | - | - | - | . | .
COC(=O)c1ccc(N2CCN(CC(=O)c3ccc(C)cc3)CC2)c([N+](=O)[O-])c1 | - | - | - | - | - | . | .
COc1cccc2sc(Nc3nnc(-c4cccs4)o3)nc12 | - | 15.2 | - | - | - | - | 14.1

Source: PubChem (The Scripps Research Institute Molecular Screening Center)
